Measurements pooled from the literature.
Lines come from different studies, so protocols differ.

| Structure (SMILES) | tested on | test | system | setting | quantity | value |
| --- | --- | --- | --- | --- | --- | --- |
| Cc1cccc2c(CNCC3(N4CCCC4)COC3)c[nH]c12 | T98G | cell growth or viability |  | 30 µM, 48 h | viability | 34.1% |
| COc1nc2ccc(Br)cc2cc1[C@@H](c1ccccc1)[C@@](O)(CCN(C)C)c1cccc2ccccc12 | Mycolicibacterium phlei | microbial growth |  |  | MIC | 0.05 µg/mL |
| Cc1ccc(-c2nc3ccc(C)cn3c2CC(=O)N(C)C)cc1 | Mycobacterium avium | microbial growth |  | 6 days | MIC | > 50 µM |
| O=C(NC1CCC(CN2CCC(c3c[nH]c4ccccc34)CC2)CC1)c1[nH]c(=O)[nH]c(=O)c1F (stereo not shown) | HEK293 | cell growth or viability |  |  | IC50 | > 10 µM |
| C#C[C@]1(O)CC[C@H]2[C@@H]3CCc4cc(O)ccc4[C@H]3CC[C@@]21C | Vesicular stomatitis virus | viral entry, inhibitor | Vero C1008 | pseudovirus | IC50 | 25 to 70 µM |
| [H]/N=C(/N)N[C@H]1[C@H](O)[C@@H](O)[C@H](O[C@@H]2O[C@@H](C)[C@](O)(C=O)[C@H]2O[C@@H]2O[C@@H](CO)[C@H](O)[C@@H](O)[C@@H]2NC)[C@@H](N/C(N)=N\[H])[C@@H]1O | Mycobacterium avium | microbial growth | ATCC25291 |  | MIC | 12.5 µg/mL |
| O=c1c2ccccc2[se]n1-c1ccccc1 | HEK293 | cell growth or viability, MTT |  | 250 µM, 72 h | inhibition | 64% |
| COc1ccc(OC)c(C=CC(=O)NC2CCC(CN3CCC(c4c[nH]c5ccccc45)CC3)CC2)c1 (stereo not shown) | HEK293 | cell growth or viability |  |  | IC50 | > 10 µM |
| COC(=O)C1=C(C)NC(C)=C(C(=O)OCCN(C)Cc2ccccc2)C1c1cccc([N+](=O)[O-])c1 (stereo not shown) | Vesicular stomatitis virus | viral entry, inhibitor | Vero C1008 | pseudovirus | IC50 | 25 to 70 µM |
| Cc1nc(C)c(-c2ccc(Oc3ccc(OC(F)(F)F)cc3)cc2)c(OC(=O)N(CCNC(C)C)C(C)C)c1Br | HEK293 | cell growth or viability |  |  | IC50 | > 10 µM |
| Cc1ccc2c(CNCC3(N4CCCC4)COC3)c[nH]c2c1 | GBM6 | cell growth or viability |  | 30 µM, 48 h | viability | 60.6% |
| CCCCCCCc1cc(=O)c2ccccc2[nH]1 | HEK293 | cell growth or viability |  |  | IC50 | > 10 µM |
| COc1cc(C)[nH]c(=O)c1CNC(=O)c1c(C)n([C@H](C)C2CCN(CC(F)(F)F)CC2)c2ccccc12 | KARPAS-422 | cell growth or viability |  | 8 days | GI50 | 0.39 µM |
